Reference: ChEMBL document CHEMBL1629542, “Epigallocatechin gallate inactivates clinical isolates of herpes simplex virus” (Antimicrob Agents Chemother, 2008)
The source made the active and inactive calls. The rule behind the calls is not given here.

Legend:
[1] = test system: Human alphaherpesvirus 2; assay: Antiviral activity against Human herpesvirus 2 isolate P2 infected in African green monkey CV1 cells; assay type: functional, organism-based; settings: Human alphaherpesvirus 2, isolate P2, CV-1
In short: (§1)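 HSV-2 patient-swab isolates were grown as clarified CV-1 supernatants and incubated 1 h with a range of EGCG concentrations (RPMI 1640/1% FCS, pH 7.4). They were titrated on CV-1 cells from 10-fold dilutions by 5-day CPE at 37°C, with Reed-Muench TCID50. IC99 was derived graphically as 99% reduction from zero-drug titre; mean ± SD, three experiments.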

[2] = test system: Human alphaherpesvirus 2; assay: Antiviral activity against Human herpesvirus 2 isolate P22 infected in African green monkey CV1 cells assessed as log reduction in viral titer at 100 uM within 20 mins; assay type: functional, CV-1
In short: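 Time course: clarified CV-1 supernatant of HSV-2 (clinical isolates or strain 333) was exposed to 100 μM EGCG for increasing times. It was then titrated by tenfold dilution on CV-1 cells, three wells per dilution, for 5 days at 37°C with CPE read-out. Reed-Muench TCID50 was compared with the untreated titer. Mean of three separate experiments.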

[3] = test system: Human alphaherpesvirus 1; assay: Antiviral activity against Human herpesvirus 1 isolate P15 infected in African green monkey vero cells assessed as reduction in viral titer; assay type: functional, organism-based; settings: Human alphaherpesvirus 1, isolate P15, Vero
In short: (§2)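 Laboratory HSV-1 F1 or patient-swab HSV-1 isolates were prepared as clarified Vero supernatants. They were incubated 1 h with a range of EGCG concentrations in RPMI 1640/1% FCS at pH 7.4. Titres were determined on Vero cells by 5-day CPE endpoint (Reed-Muench). IC99 was read graphically as 99% titre drop from untreated; mean ± SD, three experiments.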

[4] = test system: Human alphaherpesvirus 1; assay: Antiviral activity against Human herpesvirus 1 isolate P56 infected in African green monkey vero cells assessed as reduction in viral titer at 100 uM; assay type: functional, organism-based; in short: as §2
[5] = test system: Human alphaherpesvirus 1; assay: Antiviral activity against Human herpesvirus 1 isolate P42 infected in African green monkey vero cells assessed as reduction in viral titer at 100 uM; assay type: functional, organism-based; in short: as §2
[6] = test system: Human alphaherpesvirus 2; assay: Antiviral activity against Human herpesvirus 2 isolate P27 infected in African green monkey CV1 cells assessed as log reduction in viral titer at 12.5 uM; assay type: functional, CV-1
In short: (§3)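 HSV-2 (clinical swab isolates or strain 333) was grown in CV-1 cells and used as clarified supernatant. Virus was exposed to graded EGCG for 1 h in RPMI 1640 with 1% FCS, pH 7.4. Tenfold dilutions were titrated on CV-1 cells, three wells each, 5 days at 37°C, scoring CPE. TCID50 was calculated by Reed-Muench. IC99 was read graphically as 99% titer drop from the zero-concentration titer. Mean of three experiments.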

[7] = test system: Human alphaherpesvirus 1; assay: Antiviral activity against Human herpesvirus 1 isolate P25 infected in African green monkey vero cells assessed as reduction in viral titer at 100 uM; assay type: functional, organism-based; in short: as §2
[8] = test system: Human alphaherpesvirus 2; assay: Antiviral activity against Human herpesvirus 2 isolate P11 infected in African green monkey CV1 cells assessed as log reduction in viral titer at 100 uM within 20 mins; assay type: functional, CV-1
In short: (§4)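 HSV-2 clinical isolates from clarified CV-1 supernatants were held with 100 μM EGCG for timed intervals, from 10 min onward. Surviving virus was titrated on CV-1 cells by 10-fold dilution and 5-day CPE scoring, with TCID50 by Reed-Muench. Values are mean ± SD, three experiments.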

[9] = test system: Human alphaherpesvirus 1; assay: Antiviral activity against Human herpesvirus 1 isolate P38 infected in African green monkey vero cells assessed as log reduction in viral titer at 50 uM; assay type: functional; in short: as §2
[10] = test system: Human alphaherpesvirus 2; assay: Antiviral activity against Human herpesvirus 2 isolate P27 infected in African green monkey CV1 cells; assay type: functional, organism-based; settings: Human alphaherpesvirus 2, isolate P27, CV-1; in short: as §3
[11] = test system: Human alphaherpesvirus 1; assay: Antiviral activity against Human herpesvirus 1 isolate P38 infected in African green monkey vero cells assessed as reduction in viral titer; assay type: functional, organism-based; settings: Human alphaherpesvirus 1, isolate P38, Vero; in short: as §2
[12] = test system: Human alphaherpesvirus 1; assay: Antiviral activity against Human herpesvirus 1 isolate P32 infected in African green monkey vero cells assessed as log reduction in viral titer at 50 uM; assay type: functional; in short: as §2
[13] = test system: Human alphaherpesvirus 2; assay: Antiviral activity against Human herpesvirus 2 isolate P11 infected in African green monkey CV1 cells assessed as log reduction in viral titer at 100 uM within 10 mins; assay type: functional, CV-1; in short: as §4
[14] = test system: Human alphaherpesvirus 1; assay: Antiviral activity against Human herpesvirus 1 isolate P32 infected in African green monkey vero cells assessed as log reduction in viral titer at 100 uM within 20 mins; assay type: functional
In short: (§5)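 In the time course, HSV-1 clinical isolates (clarified Vero supernatants) were exposed to 100 μM EGCG for varying times up to 60 min. Residual infectivity was then titrated on Vero cells by 5-day CPE endpoint with Reed-Muench calculation. Mean ± SD of three separate experiments.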

[15] = test system: Human alphaherpesvirus 1; assay: Antiviral activity against Human herpesvirus 1 isolate P42 infected in African green monkey vero cells assessed as log reduction in viral titer at 100 uM after 30 mins; assay type: functional; in short: as §5
[16] = test system: Human alphaherpesvirus 1; assay: Antiviral activity against Human herpesvirus 1 isolate P38 infected in African green monkey vero cells assessed as log reduction in viral titer at 100 uM after 40 to 60 mins; assay type: functional; in short: as §5
[17] = test system: Human alphaherpesvirus 1; assay: Antiviral activity against Human herpesvirus 1 isolate P32 infected in African green monkey vero cells assessed as reduction in viral titer; assay type: functional, organism-based; settings: Human alphaherpesvirus 1, isolate P32, Vero; in short: as §2
[18] = test system: Human alphaherpesvirus 2; assay: Antiviral activity against Human herpesvirus 2 isolate P11 infected in African green monkey CV1 cells; assay type: functional, organism-based; settings: Human alphaherpesvirus 2, isolate P11, CV-1; in short: as §1
[19] = test system: Human alphaherpesvirus 1; assay: Antiviral activity against Human herpesvirus 1 isolate P56 infected in African green monkey vero cells assessed as log reduction in viral titer at 100 uM within 10 mins; assay type: functional; in short: as §5
[20] = test system: Human alphaherpesvirus 2; assay: Antiviral activity against Human herpesvirus 2 isolate P47 infected in African green monkey CV1 cells assessed as log reduction in viral titer at 12.5 uM; assay type: functional, CV-1; in short: as §3
[21] = test system: Human alphaherpesvirus 2; assay: Antiviral activity against Human herpesvirus 2 isolate P12 infected in African green monkey CV1 cells assessed as log reduction viral titer at 50 uM; assay type: functional, CV-1; in short: as §1
[22] = test system: Human alphaherpesvirus 2; assay: Antiviral activity against Human herpesvirus 2 isolate P12 infected in African green monkey CV1 cells; assay type: functional, organism-based; settings: Human alphaherpesvirus 2, isolate P12, CV-1; in short: as §1
[23] = test system: Human alphaherpesvirus 1; assay: Antiviral activity against Human herpesvirus 1 isolate P32 infected in African green monkey vero cells assessed as log reduction in viral titer at 100 uM within 10 mins; assay type: functional; in short: as §5
[24] = test system: Human alphaherpesvirus 1; assay: Antiviral activity against Human herpesvirus 1 isolate P56 infected in African green monkey vero cells assessed as log reduction in viral titer at 100 uM within 20 mins; assay type: functional; in short: as §5
[25] = test system: Human alphaherpesvirus 1; assay: Antiviral activity against Human herpesvirus 1 isolate P25 infected in African green monkey vero cells assessed as reduction in viral titer; assay type: functional, organism-based; settings: Human alphaherpesvirus 1, isolate P25, Vero; in short: as §2
[26] = test system: Human alphaherpesvirus 2; assay: Antiviral activity against Human herpesvirus 2 strain 333 infected in African green monkey vero cells assessed as log reduction in viral titer at 100 uM after 60 mins; assay type: functional
In short: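 Lab strain HSV-2 333 was grown and titrated either in CV-1 cells or in Vero cells. Virus was incubated with 100 μM EGCG for 60 min, then titrated as tenfold dilutions for 5 days at 37°C with CPE scoring. Reed-Muench TCID50 of treated versus control virus gave the titer decrease. Mean of three experiments.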

[27] = test system: Human alphaherpesvirus 1; assay: Antiviral activity against Human herpesvirus 1 isolate P42 infected in African green monkey vero cells assessed as log reduction in viral titer at 100 uM after 40 to 60 mins; assay type: functional; in short: as §5
[28] = test system: Human alphaherpesvirus 1; assay: Antiviral activity against Human herpesvirus 1 isolate P38 infected in African green monkey vero cells assessed as log reduction in viral titer at 100 uM after 30 mins; assay type: functional; in short: as §5

## O=C(O[C@@H]1Cc2c(O)cc(O)cc2O[C@@H]1c1cc(O)c(O)c(O)c1)c1cc(O)c(O)c(O)c1 [EPIGALOCATECHIN GALLATE]
[1]
  IC99: 12.3 µM
[2]
  FC: 3
[3]
  IC99: 48.4 µM
[4]
  Activity: Active
[5]
  Activity: Active
[6]
  FC: >=2
[7]
  Activity: Active
[8]
  FC: 3
[9]
  FC: 2
[10]
  IC99: 12.1 µM
[11]
  IC99: 48.2 µM
[12]
  FC: 2
[13]
  FC: 2
[14]
  FC: 3
[15]
  FC: 2
[16]
  FC: 3
[17]
  IC99: 16 µM
[18]
  IC99: 12.5 µM
[19]
  FC: 2
[20]
  FC: >=2
[21]
  FC: >4
[22]
  IC99: 12.5 µM
[23]
  FC: 2
[24]
  FC: 3
[25]
  IC99: 45.4 µM
[26]
  FC: 4
[27]
  FC: 3
[28]
  FC: 2
